The nature of test [1]: reducers of endogenous Her2 protein level, primary screen, SKBR3 breast tumor cells, AlphaScreen, ATP viability (AID 461;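 active = Her2 level under about 52% in both replicate screens, with viability over 70% of control, limit read from the data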;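 for Her2 level: lower value means less Her2 protein in the cells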;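 for viability: percent of carrier control wells set as 100% viability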). Particulars: 18-24 h, measured here: SKBR3 viability, ATP luminescence, at 10 µM.
The target of test [2] is Receptor tyrosine-protein kinase erbB-2 (Homo sapiens) (UniProt P04626). The description is as above. Conditions: 18-24 h, at 10 µM, stronger effect = lower value.
A short description of test [3]: SK-BR-3 cell growth inhibitors, pilot screen, 24 h, human (AID 572;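 active = viability at or below 10% of carrier control in both of two separate runs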;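 note: compound exposure lasted between 18 and 24 h rather than exactly 24 h; 100% = carrier-treated control wells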). Conditions: SK-BR-3 viability, CellTiter-Glo luminescence, at 10 µM, stronger effect = lower value.
Test [4] in a line: HUVEC growth inhibition – cell-based, human, primary screen (AID 575;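 active = viability at or below 30% in both replicate assays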;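 note: 100% = median of untreated cell wells with 0.1% DMSO on each plate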). Conditions: HUVEC proliferation, CellTiter-Glo luminescence, 72 h; at 10 µM; stronger effect = lower value. The gist of the method:
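System: primary human umbilical vein endothelial cells; Quantity: 1250 endothelial cells in each well; Buffer or medium: supplemented EBM, 2% fetal bovine serum; Doses: one dose, 10 µM final, 0.1% DMSO; Incubation: 72 h compound incubation; Technique: ATP-based CellTiter-Glo luminescent read; Evaluation: percent of median DMSO-control luminescence; Controls: vehicle and MePR control wells.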

Test [5] can be described thus: growth inhibitors of H69AR lung tumor, primary screen, human, duplicate replicates (AID 580;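 active = viability at or under a set limit in both replicates, limit being median viability minus 3 SD, cut at about 48% in these data, passing the limit was not always enough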;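 note: 100% = mean luminescence of untreated wells and 0% = no signal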). Particulars: H69AR lung tumor cells viability, ATP luminescence, 72 h; at 10 µM; stronger effect = lower value.
Test [6] in a line: reversal of MRP1-mediated doxorubicin resistance, pilot screen, H69AR cells, doxorubicin co-treatment (AID 601;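 active = viability loss from added drug above about 55%, and viability with drug at most 40%, in both replicates, limit read from the data, passing the limit was not always enough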). Particulars: CellTiter-Glo, 72 h, at 10 µM; for differential viability (reversal): stronger effect = higher value.
A short description of test [7]: 384-well plate pilot, post-Golgi transport modulator project, inhibition of yeast transport mutant growth (AID 636; in the data active = inhibition above about 31%). Particulars: absorbance 615 nm, about 18 h, stronger effect = higher value.
The nature of test [8]: growth suppression of yeast trafficking mutant, preliminary HTS, modulators of trafficking downstream of Golgi apparatus project, 1536-format plate, OD 615 nm (AID 637). Particulars: yeast transport mutant growth, absorbance 615 nm, 18 h; stronger effect = higher value.
Where [9] appears, read: H69AR cells + 2 uM doxorubicin, measured here: viability with 2 uM doxorubicin, stronger effect = lower value.
Where [10] appears, read: H69AR cells, compound alone cytotoxicity.

Calls of active or inactive are those of the source. Cut-off read from the data, not from the text of the source, unless noted: active = inhibition above about 30%; inactive = the rest.

Receptor tyrosine-protein kinase erbB-2 (Homo sapiens), sequence (P04626 whole entry, looked up): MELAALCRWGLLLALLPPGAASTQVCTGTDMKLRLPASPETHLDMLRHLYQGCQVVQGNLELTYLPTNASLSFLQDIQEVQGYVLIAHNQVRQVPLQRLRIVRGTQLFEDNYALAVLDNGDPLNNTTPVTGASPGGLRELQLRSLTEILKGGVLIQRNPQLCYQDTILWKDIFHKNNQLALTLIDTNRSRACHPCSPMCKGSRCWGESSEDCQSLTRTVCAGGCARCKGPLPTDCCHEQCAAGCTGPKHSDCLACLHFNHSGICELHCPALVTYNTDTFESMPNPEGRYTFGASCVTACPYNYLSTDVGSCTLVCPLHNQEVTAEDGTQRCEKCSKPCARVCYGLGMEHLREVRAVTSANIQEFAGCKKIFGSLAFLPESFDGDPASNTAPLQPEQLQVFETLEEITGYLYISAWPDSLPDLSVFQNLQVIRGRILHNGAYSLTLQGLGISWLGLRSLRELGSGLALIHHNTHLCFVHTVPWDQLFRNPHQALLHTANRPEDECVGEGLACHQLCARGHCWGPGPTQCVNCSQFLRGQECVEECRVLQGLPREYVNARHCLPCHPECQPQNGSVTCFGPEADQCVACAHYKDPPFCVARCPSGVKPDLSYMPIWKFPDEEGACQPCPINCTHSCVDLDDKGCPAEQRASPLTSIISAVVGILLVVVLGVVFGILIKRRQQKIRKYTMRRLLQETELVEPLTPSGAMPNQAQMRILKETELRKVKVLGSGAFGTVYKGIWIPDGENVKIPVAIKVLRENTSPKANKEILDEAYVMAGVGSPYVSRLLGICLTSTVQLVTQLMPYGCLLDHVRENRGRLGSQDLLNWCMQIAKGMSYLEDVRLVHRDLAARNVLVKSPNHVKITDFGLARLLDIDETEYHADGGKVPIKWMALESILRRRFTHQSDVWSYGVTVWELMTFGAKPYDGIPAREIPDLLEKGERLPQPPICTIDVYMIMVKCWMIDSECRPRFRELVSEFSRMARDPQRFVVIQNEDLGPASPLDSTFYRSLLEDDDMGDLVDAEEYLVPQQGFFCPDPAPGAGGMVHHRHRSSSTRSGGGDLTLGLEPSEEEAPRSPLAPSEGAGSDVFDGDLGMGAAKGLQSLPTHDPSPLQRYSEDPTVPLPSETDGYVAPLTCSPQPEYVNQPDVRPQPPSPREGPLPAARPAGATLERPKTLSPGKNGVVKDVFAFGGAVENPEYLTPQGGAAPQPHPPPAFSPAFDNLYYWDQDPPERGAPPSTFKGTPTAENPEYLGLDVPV

Take `COc1ccc(NC(=O)CCc2nc(-c3ccccc3F)no2)cc1`: the viability in test [1] was 115%; in test [3], 115% (inactive); in test [4], 91.9% (inactive); in test [5], 93.6% (inactive); in test [6] (setting [9]), 89.1%; in test [6] (setting [10]) it was 93.6%. The Her2 level in test [2] was 99% (inactive). Further, in test [6] (H69AR cells + 2 uM doxorubicin), the differential viability (reversal) was 4.53% (inactive). The inhibition in test [7] was -0.26% (inactive); in test [8], -0.66% (inactive).

Take `CCN(CC)S(=O)(=O)c1ccc2oc(SCc3ccc(F)cc3)nc2c1`: the viability in test [1] is 93.5%; in test [3], 93.5% (inactive); in test [4] it was 68.5% (inactive); in test [5], 80.1% (inactive); in test [6] (setting [9]) it was 95%; in test [6] (setting [10]), 80.1%. For the same compound, the Her2 level in test [2] was 82.5% (inactive). Also, the differential viability (reversal) in test [6] (H69AR cells + 2 uM doxorubicin) is -14.8% (inactive). For the same compound, the values for the inhibition in test [7] and in test [8] were 0.54% (inactive) and -0.95% (inactive), respectively.

With `CCc1nnc(NC(=O)CSc2nnc(CSc3nc(C)cc(C)n3)n2CC)s1`, the viability is 100% in test [1]; 100% (inactive) in test [3]; 84.1% (inactive) in test [4]; 88.7% (inactive) in test [5]; 86.9% in test [6] (setting [9]); 88.7% in test [6] (setting [10]). Also, the Her2 level in test [2] was 116% (inactive). Also, the differential viability (reversal) in test [6] (H69AR cells + 2 uM doxorubicin) is 1.79% (inactive). Besides, the inhibition in test [7] was 0.77% (inactive); in test [8], 22.5% (inactive).

On to `O=S(=O)(c1ccc(S(=O)(=O)N2CCN3CCCC3C2)cc1)N1CCCC1` (stereo not given), for which the viability in test [1] is 80.5%; in test [3], 80.5% (inactive); in test [4] it was 104% (inactive); in test [5] it was 98.9% (inactive); in test [6] (setting [9]), 82.8%; in test [6] (setting [10]), 98.9%. In addition, the Her2 level in test [2] was 90.5% (inactive). In addition, the differential viability (reversal) in test [6] (H69AR cells + 2 uM doxorubicin) is 16.1% (inactive). Besides, the inhibition in test [7] is -0.77% (inactive); in test [8], 0.17% (inactive).

Consider `CCCN(CCC)C(=O)C1CCN(c2cc(C)nc3c(-c4ccc(OC)c(OC)c4)c(C)nn23)CC1`, for which the viability in test [1] is 81.5%; in test [3] it was 81.5% (inactive); in test [4] it was 58.1% (inactive); in test [5], 69.1% (inactive); in test [6] (setting [9]), 25%; in test [6] (setting [10]), 69.1%. For the same compound, in test [2], the Her2 level was 88% (inactive). In test [6] (H69AR cells + 2 uM doxorubicin), the differential viability (reversal) was 44% (inactive). Besides, the inhibition is -0.13% (inactive) in test [7] and -5.08% (inactive) in test [8].

For the compound `Cc1c(/C(O)=C2/C(=O)C(=O)N(CCN3CCOCC3)C2c2cccnc2)cnn1-c1ccccc1` (stereo not given), the viability is 85.5% in test [1]; 85.5% (inactive) in test [3]; 110% (inactive) in test [4]; 91.5% (inactive) in test [5]; 82.3% in test [6] (setting [9]); 91.5% in test [6] (setting [10]). The Her2 level in test [2] is 108% (inactive). In test [6] (H69AR cells + 2 uM doxorubicin), the differential viability (reversal) is 9.19% (inactive). Also, the inhibition was 1.45% (inactive) in test [7] and -1.09% (inactive) in test [8].

On to `CCOC(=O)c1c(NC(=O)OC)sc(C(=O)N(C)C)c1C`, for which the viability was 109% in test [1]; 109% (inactive) in test [3]; 112% (inactive) in test [4]; 108% (inactive) in test [5]; 87.9% in test [6] (setting [9]); 108% in test [6] (setting [10]). Moreover, the Her2 level in test [2] was 94.5% (inactive). For the same compound, the differential viability (reversal) in test [6] (H69AR cells + 2 uM doxorubicin) was 20% (inactive). The inhibition in test [7] was -6.89% (inactive); in test [8], -4% (inactive).

Regarding `Cc1c(NS(=O)(=O)c2ccc3c(c2)c(=O)n(C)c(=O)n3C)c(=O)n(-c2ccccc2)n1C`, the viability in test [1] was 99.5%; in test [3], 99.5% (inactive); in test [4], 77.8% (inactive); in test [5] it was 95.7% (inactive); in test [6] (setting [9]) it was 89.6%; in test [6] (setting [10]), 95.7%. For the same compound, the Her2 level in test [2] is 85.5% (inactive). Moreover, in test [6] (H69AR cells + 2 uM doxorubicin), the differential viability (reversal) was 6.11% (inactive). In addition, the inhibition in test [7] was -4.4% (inactive); in test [8], 7.7% (inactive).

On to `O=C(c1cccnc1NCc1ccccc1)N1CCOCC1`, for which the viability in test [1] is 77.5%; in test [3] it was 77.5% (inactive); in test [4], 86.4% (inactive); in test [5], 93.8% (inactive); in test [6] (setting [9]) it was 93%; in test [6] (setting [10]), 93.8%. The Her2 level in test [2] is 126% (inactive). The differential viability (reversal) in test [6] (H69AR cells + 2 uM doxorubicin) is 0.76% (inactive). In addition, the inhibition in test [7] is 1.08% (inactive); in test [8], 23.2% (inactive).

For `CCCCN(CCCC)CCCNC(=O)CC1Oc2ccc(C)cc2NC1=O` (stereo not given), the viability was 102% in test [1]; 102% (inactive) in test [3]; 78% (inactive) in test [4]; 90.7% (inactive) in test [5]; 86% in test [6] (setting [9]); 90.7% in test [6] (setting [10]). In addition, the Her2 level in test [2] is 84.5% (inactive). Also, the differential viability (reversal) in test [6] (H69AR cells + 2 uM doxorubicin) is 4.72% (inactive). The inhibition in test [7] was -6.76% (inactive); in test [8] it was -3.17% (inactive).

On to `O=C(c1ccc2c(c1)c(=O)oc1ccccc12)N1CCCCC1`, for which the viability is 109% in test [1]; 109% (inactive) in test [3]; 98.6% (inactive) in test [4]; 101% (inactive) in test [5]; 87.3% in test [6] (setting [9]); 101% in test [6] (setting [10]). The Her2 level in test [2] is 86% (inactive). In addition, the differential viability (reversal) in test [6] (H69AR cells + 2 uM doxorubicin) is 14.1% (inactive). Further, the inhibition in test [7] was -2.11% (inactive); in test [8] it was 3.17% (inactive).

For `COc1cccc(NC(=O)N[C@@H](Cc2ccccc2)C(=O)O)c1`, the viability in test [1] was 94%; in test [3], 94% (inactive); in test [4] it was 93.8% (inactive); in test [5], 114% (inactive); in test [6] (setting [9]), 94.5%; in test [6] (setting [10]), 114%. Besides, the Her2 level in test [2] was 91.5% (inactive). Also, the differential viability (reversal) in test [6] (H69AR cells + 2 uM doxorubicin) was 19.6% (inactive). Besides, the values for the inhibition in test [7] and in test [8] were -4.46% (inactive) and 2.06% (inactive), respectively.

For `CC(C)CNS(=O)(=O)c1ccc(CCC(=O)N2CCOCC2)cc1`, the viability is 87.5% in test [1]; 87.5% (inactive) in test [3]; 95% (inactive) in test [4]; 91.3% (inactive) in test [5]; 94.6% in test [6] (setting [9]); 91.3% in test [6] (setting [10]). The Her2 level in test [2] is 94% (inactive). Also, the differential viability (reversal) in test [6] (H69AR cells + 2 uM doxorubicin) was -3.29% (inactive). Further, the inhibition in test [7] is -4.73% (inactive); in test [8], -4.59% (inactive).

Regarding `COc1cc(OC)c(-c2nn3c(C4CCCCC4)nnc3s2)cc1OC`, the viability in test [1] was 102%; in test [3] it was 102% (inactive); in test [4], 80.8% (inactive); in test [5], 77.5% (inactive); in test [6] (setting [9]), 79.5%; in test [6] (setting [10]) it was 77.5%. Moreover, the Her2 level in test [2] was 116% (inactive). The differential viability (reversal) in test [6] (H69AR cells + 2 uM doxorubicin) is -2% (inactive). Further, the figures for the inhibition in test [7] and in test [8] were -0.52% (inactive) and 2.3% (inactive), respectively.

For the origin of these results see PubChem BioAssay.
